Results taken from article PMC10966424 (Experimental and Therapeutic Medicine, 2024).

Assays:
[1] = test system: NO production in LPS-stimulated RAW 264.7 cells; test: LPS-stimulated NO production; type: cell-based, murine; conditions: Mus musculus, RAW264.7, 24 h, read-out: IC50 of NO, LPS (0.1 µg/ml)-stimulated RAW 264.7 cells, 24 h
Summary of the method: (§1)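 Macrophages are grown in DMEM with 10% FBS at 37 °C and 5% CO2, seeded at 1x10^5 cells/well and cultured for 24 h. They are pretreated with test compound for 1 h, then given LPS for 24 h (RAW 264.7: 0.1 µg/ml; DH82: 2 µg/ml). Medium NO is measured by Griess reagent against a standard curve; supernatant PGE2 is measured by ELISA. Done at least in triplicate.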

[2] = MTT cell viability, RAW 264.7 macrophages; type: cell-based, murine; conditions: mouse
Summary of the method: (§2)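 Cells are seeded at 1x10^5 cells/well, cultured for 24 h, then exposed to test compound at various concentrations for a further 24 h. MTT is added, formazan is dissolved in DMSO and absorbance is read at 570 nm. The tabulated viability is at 200 µM. Done at least in triplicate.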

[3] = MTT cell viability, DH82 macrophages; type: cell-based, canine; conditions: dog
Summary of the method: as §2

[4] = test system: PGE2 production in LPS-stimulated RAW 264.7 cells; test: LPS-stimulated PGE2 production; type: cell-based, murine; conditions: Mus musculus, RAW264.7, 24 h, read-out: IC50 of PGE2, LPS (0.1 µg/ml)-stimulated RAW 264.7 cells, 24 h
Summary of the method: as §1

[5] = test system: Mycobacterium tuberculosis; conditions: at low concentrations; cited from earlier work
COX-2 [6] = test: Western blot COX-2 protein expression, RAW 264.7; type: cell-based, murine; conditions: LPS-stimulated RAW 264.7; compared with nialamide
Summary of the method: (§3)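 Cells (2x10^5/well) are cultured for 24 h and pretreated with test compound for 1 h. LPS follows for 24 h (RAW 264.7: 0.1 µg/ml; DH82: 2 µg/ml). RIPA lysates (40 µg protein, BCA-quantified) are run on 10% SDS-PAGE and transferred to PVDF. Membranes are blocked in 5% milk, probed overnight at 4 °C with anti-iNOS and anti-COX-2 (1:1,000; canine-specific antibodies for DH82), then HRP secondary (1:3,000) for 2 h. Detection is ECL; densitometry uses GAPDH as the internal control; n=3.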

DPPH radical scavenging = conditions: compared with parent nialamide; 50 to 200 µM
Summary of the method: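 DPPH (200 µM in EtOH) is mixed 1:2 by volume with test compound solutions (50 to 200 µM in 70% EtOH). The mixture is incubated at 30 °C in the dark for 15 min, and the drop in absorbance at 517 nm is read. Scavenging % = [1-(A2/A1)]x100, where A1 is the blank without sample. (+)-Catechin is the positive control; n=3.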

TNF-α = test: LPS-stimulated TNF-α production; type: cell-based, murine; conditions: LPS-stimulated RAW 264.7; compared with nialamide
Summary of the method: (§4)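 Seeding is 1x10^5 cells/well in DMEM with 10% FBS, followed by 24 h culture. Cells receive test compound for 1 h before LPS stimulation for 24 h (RAW 264.7: 0.1 µg/ml LPS; DH82: 2 µg/ml LPS). TNF-α, IL-6 and IL-10 in the culture medium are quantified by ELISA kits; n=3.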

IL-6 = test: LPS-stimulated IL-6 production; type: cell-based, murine; conditions: LPS-stimulated RAW 264.7; compared with nialamide
Summary of the method: as §4

[7] = test system: ROS production in LPS-activated RAW 264.7 macrophages; test: Intracellular ROS; type: cell-based, murine; conditions: LPS 0.1 µg/ml, 50 to 200 µM, DCFH-DA
COX-2 [8] = test: Western blot COX-2 protein expression, DH82; type: cell-based, canine; conditions: LPS-stimulated DH82; compared with nialamide
Summary of the method: as §3

NF-κB = test: Western blot NF-κB phosphorylation, RAW 264.7; type: cell-based, murine; conditions: RAW 264.7 cells
Summary of the method: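 RAW 264.7 cells (2x10^5/well) are pretreated with test compound for 1 h, then stimulated with 0.1 µg/ml LPS for 24 h. RIPA lysates (40 µg) are separated on 10% SDS-PAGE and blotted to PVDF. Blots are probed overnight at 4 °C with anti-p-p65, p65, p-IκB and IκB (1:1,000), followed by HRP secondary and ECL detection. GAPDH is the loading control; three independent experiments.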

ABTS+ radical scavenging = conditions: compared with parent nialamide
Summary of the method: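 ABTS radical cation formed by mixing 7 mM ABTS in ethanol with 2.4 mM potassium persulfate and holding it in the dark at 25 °C for 24 h. The solution is added to test compound at several concentrations, mixed for 30 sec, then incubated for 30 min at 25 °C. Scavenging % = [1-(A2/A1)]x100, where A1 is the blank without sample. (+)-Catechin is the positive control; n=3.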

iNOS [9] = test: Western blot iNOS protein expression, DH82; type: cell-based, canine; conditions: LPS-stimulated DH82; compared with nialamide
Summary of the method: as §3

IL-10 = test: LPS-stimulated IL-10 production; type: cell-based, murine; conditions: LPS-stimulated RAW 264.7; compared with nialamide
Summary of the method: as §4

iNOS [10] = test: Western blot iNOS protein expression, RAW 264.7; type: cell-based, murine; conditions: LPS-stimulated RAW 264.7; compared with nialamide
Summary of the method: as §3

## O=C(CCNNC(=O)c1ccncc1)NCc1ccccc1 [Compound 1, nialamide, reference compound]
[1]
  IC50: > 200 µM
[2]
  viability at 24 h, 200 µM: 102 ± 2.3%
[3]
  viability at 24 h, 200 µM: 99.9 ± 1.2%
[4]
  IC50: > 200 µM
[5]
  inhibition of Mycobacterium tuberculosis: effectively inhibits

## NCCC(=O)NCc1ccccc1 [Compound 3, 3-amino-N-benzylpropanamide]
[1]
  IC50: 170 ± 1.9 µM
[2]
  viability at 24 h, 200 µM: 102 ± 2%
[3]
  viability at 24 h, 200 µM: 99.7 ± 1.2%
[4]
  IC50: 155 ± 1.9 µM

## O=C(CCO)NCc1ccccc1 [Compound 5, 3-hydroxy-N-benzylpropanamide]
COX-2 [6]
  COX-2 protein expression: significant dose-dependent suppression
DPPH radical scavenging
  DPPH radical scavenging activity: enhancement
TNF-α
  TNF-α production: potent dose-dependent suppression
IL-6
  IL-6 production: potent dose-dependent suppression
[7]
  ROS production: effectively suppress ROS production in a dose-dependent manner
COX-2 [8]
  COX-2 protein expression: significant dose-dependent suppression
NF-κB
  LPS-stimulated phosphorylation of NF-κB: dose-dependent inhibition
[1]
  IC50: 63.5 ± 0.8 µM
ABTS+ radical scavenging
  ABTS+ scavenging activity: enhancement
iNOS [9]
  iNOS protein expression: significant dose-dependent suppression
IL-10
  IL-10 production: potent dose-dependent suppression
[2]
  viability at 24 h, 200 µM: 99.9 ± 2.2%
iNOS [10]
  iNOS protein expression: significant dose-dependent suppression
[3]
  viability at 24 h, 200 µM: 97.2 ± 1%
[4]
  IC50: 55.4 ± 0.7 µM

## COCCC(=O)NCc1ccccc1 [Compound 4, 3-methoxy-N-benzylpropanamide]
[1]
  IC50: 178 ± 2 µM
[2]
  viability at 24 h, 200 µM: 102 ± 2.2%
[3]
  viability at 24 h, 200 µM: 97.6 ± 1.1%
[4]
  IC50: 161 ± 2 µM

## NC(=O)c1ccncc1 [Compound 7, isonicotinamide]
[1]
  IC50: > 200 µM
[2]
  viability at 24 h, 200 µM: 101 ± 1.9%
[3]
  viability at 24 h, 200 µM: 98.4 ± 1.2%
[4]
  IC50: > 200 µM
